Rows were chosen to be rich in hits. Some 2% of all compounds tested hit in one or more screens of this group.
UPR CHOP act – activators of apoptotic CHOP UPR arm, primary screen, cell-based, CHO-CHOP luciferase reporter, luminescence, uHTS; UPR activation; percent of tunicamycin response over DMSO baseline; activation, % at 10 µM; 330,000 tested, 0.34% active; AID 449763, 2010;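 active means at 10 µM dose, activation of 40% or more, normalized to positive control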;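 further: 100% = tunicamycin at 10 µg/mL and 0% = DMSO alone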
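Test system: CHO CHOP reporter cells. Input: 500 CHO-CHOP cells per well. Medium: F12 with 10% FBS. Technique: luciferase luminescence. Measure: percent activation relative to tunicamycin control. Dosing: 10 µM compound, 0.5% DMSO. Timing: 16-18 h cell attachment, then 6 h compound exposure, 37 °C.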
Bfl-1 A1 inh – caspase 3/7 activation in MEF A1-2A-BIM cells, primary screen, A1 inhibitor project, cell-based, luminescence, HTS. caspase activation, % (test concentration not listed). 330,000 tested, 0.066% active. Caspase-Glo 3/7 luminescence, 3 h; percent of clofoctol response, vehicle zero;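 active means over half of replicate activation scores above 10%, or exactly half above 10 with the replicate mean above 10; inconclusive means replicate mean below 10 yet half the replicates above 10; inactive means over half of replicates below 10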
MC4R antagonist – MC4R antagonists of cAMP signaling, primary screen, cell-based, TR-FRET, antagonist arm of biased-ligand search | MC4R-expressing cells, MTII-stimulated cAMP, LANCE TR-FRET | 360,000 tested, 0.48% active | inhibition, % at 6.5 µM;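 active means inhibition above its plate's cutoff, the mean of tested wells on that plate plus 3 SD, cut at about 29% in these data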;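 further: 0% = Melanotan II alone and 100% = Melanotan II plus saturating MCL0020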
Target sequence (P32245 whole entry, looked up): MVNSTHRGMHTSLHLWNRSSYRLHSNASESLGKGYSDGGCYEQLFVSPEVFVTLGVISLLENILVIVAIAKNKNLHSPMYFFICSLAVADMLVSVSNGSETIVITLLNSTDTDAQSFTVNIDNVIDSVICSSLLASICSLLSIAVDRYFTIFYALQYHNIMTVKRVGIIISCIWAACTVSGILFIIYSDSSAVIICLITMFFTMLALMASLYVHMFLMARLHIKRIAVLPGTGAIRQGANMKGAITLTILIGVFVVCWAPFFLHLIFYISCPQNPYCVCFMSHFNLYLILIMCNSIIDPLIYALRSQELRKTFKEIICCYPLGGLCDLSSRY
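Test system: U2OS cells stably expressing human melanocortin 4 receptor (MC4R); also added: Melanotan II challenge; compound: 6.5 µM single dose; timing: 30-min compound preincubation, 1-h Melanotan II challenge, 1-h detection, room temperature; signal: Eu-cAMP/anti-cAMP TR-FRET, emission 671 nm; repeats: one well per compound, no replicates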
MC4R barr agon – MC4R agonists recruiting beta-arrestin, primary screen, cell-based, luminescence, agonist arm of biased-ligand search. activation, % at 8.9 µM. 360,000 tested, 0.98% active. U2OS MC4R beta-arrestin complementation; percent of melanotan II response, DMSO zero. Melanocortin receptor 4 (Homo sapiens), P32245;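 active means activation above a per-plate cutoff, the mean activation of sample wells on that plate plus 3 SD, cut at about 8% in these data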
XBP1 UPR activ – activators of adaptive XBP1 UPR arm, primary screen, cell-based, CHO-XBP1 luciferase reporter, luminescence, uHTS; AID 463104, 2010; IRE1-XBP1 UPR activation; percent of tunicamycin response, DMSO as zero; 330,000 tested, 0.33% active; activation, % at 20 µM;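 active means versus positive control, 20 µM dose yields 30% or more activation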;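 further: 100% = tunicamycin at 10 µg/mL and 0% = DMSO only wells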
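Material: CHO-XBP1 cells stably carrying IRE1-XBP1-driven luciferase reporter | Medium: F12 with 10% serum | Compound dosing: 20 µM single concentration, DMSO 1% | Incubation: Overnight seeding at 37 °C, 6 h compound treatment at 37 °C | Detection: Steady-Glo luminescence read | Read-out basis: % activation of reporter signal versus tunicamycin and DMSO controls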
* marks the source's active call; other numbers are inactive results; ? = inconclusive; / = no result shown.

SMILES	UPR CHOP act	Bfl-1 A1 inh	MC4R antagonist	MC4R barr agon	XBP1 UPR activ
CCOC(=O)C1=C(C)N=c2s/c(=C/c3ccc(OCC(=O)O)cc3)c(=O)n2C1c1ccc(SC)cc1 (centres undefined)	0	1	22	-2	-2
OCC1(Cc2cccc(C(F)(F)F)c2)CCN(Cc2cc3ccccc3o2)CC1	0	0	19	9.2*	0
O=C(O)c1ccc(-c2cccc(-c3nn4c(=O)cc(N5CCNCC5)nc4s3)c2)cc1	/	/	11	-2	/
CC1CCC(C(C)C)C(OCC(O)CNC(C)(C)C)C1 (centres undefined)	0	0	-2	-2	2
CC(C)C(=O)N1CCC1(C)C(=O)NCc1ccc(C(C)(C)C)cc1 (centres undefined)	/	/	12	-1	/
O=C(NCc1ccccn1)Nc1cc(Cl)cc(Cl)c1	-1	0	3	-1	-4
Cc1ccc(N2C(=O)C3CC(c4ccccc4)=C4C5C=CC(C6C(=O)N(c7ccc(C)cc7)C(=O)C56)C4C3C2=O)cc1 (centres undefined)	0	0	13	8.6*	0
COc1cc(CN2CCc3ccccc3C2)ccc1O	-10	33*	-3	-1	-7
COc1cc(C(=O)OCC(=O)NCCC2=CCCCC2)ccc1OCC(C)C	-2	0	2	9.2*	-2
CCOC(=O)/C(=C\c1ccc(N2CCC(c3ccccc3)=N2)cc1)C(C)=O	/	/	5	1	/
CCOC(=O)C1(C)CCCN(C(=O)c2cccnc2)C1 (centres undefined)	/	/	-1	-1	/
Cc1cccc(NC(=O)Nc2cccc(C#N)c2)n1	6	0	-17	8.2*	1
CC(=O)Nc1cccc(-c2cc(NC(C)=O)c3ncc(-c4cccc(C(C)=O)c4)n3c2)c1	/	/	8	8.6*	/
Cc1ccc(-n2sc3cc(F)ccc3c2=O)c(C)c1	/	/	-3	8.8*	/
CCCC(=O)N1CCCC1(C)C(=O)Nc1cc(OC)c(OC)c(OC)c1 (centres undefined)	/	/	-2	-1	/
O=C(c1ccccn1)N(Cc1ccco1)C1(C(=O)Nc2ccc(Br)cc2)CCCCC1	/	/	6	0	/
Cc1cccc(C)c1NC(=O)C1CSC2(C)CCC(=O)N12 (centres undefined)	1	0	13	-1	-2
COc1cc(/C=N\NC(=O)c2ccc(-c3ccccc3)cc2)ccc1OCC(N)=O	26	0	3	26*	7
O=c1c2ccccc2nc(/C=C/c2ccccc2)n1CCCO	2	1	4	0	-1
Cc1oc2c(C)c(O)ccc2c(=O)c1-c1cnn(-c2ccccc2)c1	5	-1	3	29*	4
CC1(C)CC2CC(C)(CN2C(=O)c2cc(-c3ccc(O)cc3)on2)C1 (centres undefined)	2	-1	-8	8.9*	7
Cc1ccc(-c2nc3sc4c(N)ncnc4c3c3c2CCCC3)cc1	1	0	6	8.4*	7
CCOc1cc(C(=O)CSc2nnc(CNc3ccc(Cl)cc3)o2)ccc1NC(=O)CC	0	8.7*	3	40*	18
COc1ccc(-c2sc3ccc(N4CCOCC4)cc3c2C#CCO)cc1	1	-1	13	-3	3
COc1ccc(/C=N/NC(=O)c2cc(-c3ccccc3)nc3ccccc23)c(OC)c1	1	-2	-13	-4	17
SMILES	UPR CHOP act	Bfl-1 A1 inh	MC4R antagonist	MC4R barr agon	XBP1 UPR activ
CSc1ccc(/C=C/C(=O)OCC(=O)NC2CCCC2)cc1	/	/	9	2	/
Oc1ccc(COCc2ccccc2)c2cccnc12	74*	-2	4	-1	11
CCn1c2ccccc2c2cc(NC(=O)CSc3nnc(-c4ccc(OC)c(OC)c4)n3N)ccc21	2	-1	7	0	2
O=C(c1ccc(Cn2cc([N+](=O)[O-])cn2)o1)N1N=C(C(F)F)CC1(O)C(F)F (centres undefined)	0	-1	6	-1	-2
CC1(C)CC(=O)C(=Cc2cn(CCC#N)nc2-c2ccc(Cl)cc2)C(=O)C1	0	-1	20	-2	-5
COc1ccc(OC)c(Nc2nc(-c3ccncc3)nc3ccccc23)c1	4	1	11	13*	14
COc1ccc(N=C2SC(CC(=O)Nc3ccccc3)C(=O)N2Cc2ccco2)cc1 (centres undefined)	0	0	-5	8.3*	-2
COc1ccc(-c2cnc3c(NC=O)cc(-c4ccc(F)cc4)cn23)cc1OC	/	/	-25	8	/
O=C1CC(C(=O)O)C(c2ccccc2)c2ccccc21 (centres undefined)	/	/	6	-2	/
COc1ccc(OCCN2CCC(C(=O)NC(c3ccc(Cl)cc3)c3ncccc3C)CC2)cc1 (centres undefined)	/	/	10	0	/
COc1cccc(C(C)(O)c2nc(-c3cnn(C)c3)cs2)c1 (centres undefined)	/	/	2	1	/
O=C(c1ccccc1)c1cc(Cl)ccc1N1C(=O)C=CC1=O	/	/	58*	-1	/
Cc1ccc(-n2nnc3c(=O)oc4ccccc4c32)cc1	1	1	46*	0	7
CC(C)CC1C(=O)N(Cc2cn(Cc3ccco3)nn2)CCS(=O)(=O)N1Cc1ccc(-c2ccccc2)cc1 (centres undefined)	/	/	13	-1	/
COc1ccc(/C=C/C(=O)NC(=S)Nc2ccccc2)cc1OC	2	1	16	9.1*	-1
O=C(O)COc1ccccc1/C=C1\C(=O)Nc2ccc(Br)cc21	2	5.3*	-2	-1	-9
CCNC(=O)C1(C)CCCN1C(=O)c1cnc2ccccc2n1 (centres undefined)	/	/	-3	0	/
COC(=O)Nc1nc(-c2cc(Cl)ccc2Cl)cs1	0	0	6	10*	1
CS(=O)(=O)c1ncc(Cl)c(C(=O)Nc2ccc(OC(F)F)cc2)n1	-11	18*	12	-2	-13
Cc1nc(=O)c(-c2ccccc2)c(C)n1-c1ccc(O)cc1	2	1	-1	-2	-1
CN(CC(=O)NCc1ccc(F)cc1)CC(=O)Nc1ccc(Cl)c(C(F)(F)F)c1	4	1	9	9.0*	-5
O=C(Cn1cnc([N+](=O)[O-])c1)Nc1ccc(Cl)cc1Cl	/	/	-3	-2	/
C[C@@]12C(=O)OC(=O)[C@]1(C)C1CCC2O1	101*	3	12	-1	-1
COc1ccc(C(C)NCCC(c2ccc(OC(C)C)cc2)c2ccccc2OC)cc1 (centres undefined)	1	2	0	20*	-4

Screening data as filed in PubChem BioAssay.
